Screens as filed in PubChem BioAssay.
TbMetRS inhib – T. brucei MetRS inhibitors, primary screen, biochemical, luminescence; 360,000 tested, 0.4% active; methionyl-tRNA synthetase (Trypanosoma brucei brucei); AID 624268, 2012; purified T. brucei MetRS, ATP depletion, Kinase-Glo luminescence; inhibition, % at 11.9 µM;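 active means inhibition above a per-plate cutoff of the control wells' mean inhibition plus 3 SD, cut at about 5.5% in these data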;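 further: 0% = DMSO wells median and 100% = median of wells with control inhibitor compound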
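Assay system: T. brucei methionyl-tRNA synthetase, purified | Medium: HEPES buffer with MgCl2, KCl, DTT, spermine, BSA, pyrophosphatase | Compound: 11.9 µM single point | Incubation: 15 min enzyme-compound preincubation, 2 h reaction, 10 min detection, 25 °C | Measured by: Kinase-Glo luciferase luminescence reporting remaining unconsumed ATP | Measure: % inhibition normalized to control-well medians | Replication: Singlicate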
DAGLB inh – DAGLB lipase inhibitors, primary screen, biochemical, fluorescence, HTS. Diacylglycerol lipase-beta (Homo sapiens), Q8NCG7. HEK293T DAGLB membrane lysate, EnzChek fluorogenic substrate. inhibition, % at 5.17 µM. 340,000 tested, 0.059% active. AID 504411, 2011; in the data active means inhibition above about 34%;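 further: 0% = enzyme with vehicle and 100% = wells lacking enzyme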
HGIII-sPLA2 inh – human group III sPLA2 inhibitors, primary screen, biochemical, QFRET, BODIPY PC-A2 liposome substrate | AID 743126, 2013 | 370,000 tested, 0.56% active | Group 3 secretory phospholipase A2 (Homo sapiens), Q9NZ20 | inhibition, % at 12.2 µM | QFRET BODIPY PC-A2 liposome hydrolysis, fluorescence;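 active means inhibition above mean plus 3 SD of compounds lying within the high and low control bounds, cut at about 19% in these data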;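 further: 0% = median of test compound wells and 100% = no enzyme DMSO wells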
PLC-gamma1 inh – PLC-gamma1 enzyme inhibitors, primary screen, biochemical, fluorescence, purified enzyme | 370,000 tested, 0.84% active | inhibition, % at 12.2 µM | fluorogenic substrate | 1-phosphatidylinositol 4,5-bisphosphate phosphodiesterase gamma-1 (Homo sapiens), P19174; in the data active means inhibition above about 9.5%
PLC-beta3 inh – human PLC-beta3 inhibitors, primary screen, biochemical, fluorescence | inhibition, % at 12.2 µM | 370,000 tested, 0.18% active | 1-phosphatidylinositol 4,5-bisphosphate phosphodiesterase beta-3 (Homo sapiens), Q01970 | Purified PLC-beta3, fluorogenic substrate; in the data active means inhibition above about 11%;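 further: 0% = median of compound wells on plate and 100% = full blocker control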
Target sequence (Q01970 whole entry, looked up): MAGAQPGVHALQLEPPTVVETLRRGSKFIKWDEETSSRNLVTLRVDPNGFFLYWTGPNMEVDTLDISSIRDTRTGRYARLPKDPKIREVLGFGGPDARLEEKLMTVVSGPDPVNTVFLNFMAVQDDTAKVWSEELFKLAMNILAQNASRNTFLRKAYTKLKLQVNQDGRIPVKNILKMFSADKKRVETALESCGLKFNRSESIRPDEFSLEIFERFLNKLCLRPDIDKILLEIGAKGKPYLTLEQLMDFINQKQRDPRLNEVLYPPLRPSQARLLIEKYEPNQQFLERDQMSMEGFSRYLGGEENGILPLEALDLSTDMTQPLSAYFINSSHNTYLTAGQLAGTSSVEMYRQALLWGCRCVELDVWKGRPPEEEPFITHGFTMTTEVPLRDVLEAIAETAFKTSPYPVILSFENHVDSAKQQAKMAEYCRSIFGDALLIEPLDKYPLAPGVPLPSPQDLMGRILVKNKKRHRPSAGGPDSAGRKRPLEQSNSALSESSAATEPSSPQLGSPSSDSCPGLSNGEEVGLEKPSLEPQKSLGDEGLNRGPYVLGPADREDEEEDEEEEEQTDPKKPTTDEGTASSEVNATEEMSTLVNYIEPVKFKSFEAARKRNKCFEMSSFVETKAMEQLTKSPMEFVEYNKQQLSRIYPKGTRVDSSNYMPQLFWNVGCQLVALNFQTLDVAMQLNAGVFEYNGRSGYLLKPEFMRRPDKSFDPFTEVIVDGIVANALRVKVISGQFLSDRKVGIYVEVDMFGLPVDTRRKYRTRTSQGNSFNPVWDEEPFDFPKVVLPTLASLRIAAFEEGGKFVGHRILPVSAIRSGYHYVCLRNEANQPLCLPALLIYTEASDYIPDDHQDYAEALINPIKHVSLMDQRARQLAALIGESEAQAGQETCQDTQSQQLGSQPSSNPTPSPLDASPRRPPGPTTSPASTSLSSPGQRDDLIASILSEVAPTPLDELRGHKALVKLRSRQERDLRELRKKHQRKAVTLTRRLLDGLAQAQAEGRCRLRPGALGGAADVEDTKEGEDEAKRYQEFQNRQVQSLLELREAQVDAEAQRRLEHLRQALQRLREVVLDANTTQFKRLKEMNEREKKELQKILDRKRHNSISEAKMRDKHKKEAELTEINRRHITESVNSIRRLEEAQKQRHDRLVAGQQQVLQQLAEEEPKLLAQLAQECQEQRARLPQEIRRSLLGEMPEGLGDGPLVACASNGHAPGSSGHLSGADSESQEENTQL
hGIII sPLA2 conf – human group III sPLA2 inhibitors, confirmation, biochemical, QFRET, triplicate; shares compounds with HGIII-sPLA2 inh; recombinant hGIII-sPLA2, BODIPY PC-A2 QFRET fluorescence; inhibition, % at 12.2 µM; 2,000 tested, 34% active; AID 743280, 2014;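 active means mean inhibition across triplicates above the hit cutoff set in the earlier primary screen, cut at about 19% in these data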;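 further: 0% = enzyme with DMSO and 100% = DMSO wells lacking enzyme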
535nm interf – 535nm fluorescence optical interference, confirmation, artefact control for HGIII-sPLA2 inhibitor project, biochemical, QFRET; shares compounds with HGIII-sPLA2 inh; BODIPY FL product fluorescence interference; inhibition, % at 12.2 µM; 2,000 tested, 8.5% active;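 active means average inhibition above the solvent-only control mean plus 3 SD, cut at about 6% in these data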;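 further: 0% = DMSO with substrate plus product and 100% = DMSO with substrate alone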
BODIPY interf DR – 535nm fluorescence optical interference, dose response, artefact control for HGIII-sPLA2 inhibitor project, biochemical, QFRET. 240 tested, under 10 active. AID 743455, 2014. shares compounds with HGIII-sPLA2 inh. IC50, µM. BODIPY FL product fluorescence interference, cell-free;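 active means IC50 at or below 10 µM; inactive means IC50 above 10 µM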
* marks the source's active call; other numbers are inactive results; i = inactive; · = no result given. This is a sample that favours compounds with a hit; in the whole collection about 1.9% have one here.

SMILES	TbMetRS inhib	DAGLB inh	HGIII-sPLA2 inh	PLC-gamma1 inh	PLC-beta3 inh	hGIII sPLA2 conf	535nm interf	others
CCOC(=O)C1(C)CCN1C(=O)Cc1ccc(OC)cc1 (stereo not given)	0	·	25*	0	0	7	-4
Cc1cccc(-n2c3nc(=O)[nH]c(=O)c-3cc3cc([N+](=O)[O-])ccc32)c1	2	27	25*	-3	-2	20*	6.6*
Cc1nn(-c2ccccc2)c2sc(C(=O)NCCc3ccc(Cl)cc3)cc12	·	·	-6	-2	-1	·	·
C=CC(=O)NC1CCCCN(C)C1=O (stereo not given)	·	·	10	0	0	·	·
CN(c1ccc(NC(=O)CCc2c[nH]c3ccccc23)cc1)c1ccccn1	·	·	-38	-8	-12	·	·
Cn1ccc2c(N3CCCCCCC3)cc3c(c21)C1CCC3O1 (stereo not given)	-1	·	20*	-30	-48	32*	-7	BODIPY interf DR=>122
COc1ccc(C(NC(C)=O)c2nccc3cc(OC)c(OC)cc23)cc1OC (stereo not given)	-1	1	20*	-2	-11	4	-2
COc1ccc2cc(C(=O)N/N=C/c3sc4ccccc4c3O)ccc2c1	-1	-30	21*	-74	-79	-28	-33
CN(C)c1ccc(-c2nn3c(-c4ccco4)nnc3s2)cc1	·	·	7	-13	-21	·	·
O=C(c1ccccc1)n1ccc2ccc(-c3ccc4ccn(Cc5ccccc5)c4c3)cc21	·	·	-2	-83	-102	·	·
O=C(NC1CCCCC1)C(c1ccncc1)N(C(=O)c1csnn1)c1ccccc1F (stereo not given)	1	-1	11	-3	-7	·	·
CC[C@]12c3[nH]c4ccc(Cl)cc4c3CCN1C(=O)[C@@H](CC(=O)NCc1cccc(C(F)(F)F)c1)C[C@@H]2C(=O)N1CCN(C(=O)c2ccco2)CC1	-1	4	-33	5	0	·	·
CCOc1ccc(CCNC(=O)c2cc3sccc3n2Cc2cccc(C)c2)cc1OCC	·	·	2	-1	2	·	·
O=C(COC(=O)c1ccccc1)Nc1cc(Cl)ccc1Oc1ccccc1	1	-15	-6	-2	-3	·	·
CN(/N=C/c1ccc2c(c1)OCO2)c1ccccc1	-1	-6	23*	1	-1	41*	6.6*
CN(Cc1cn(Cc2ccccc2)nn1)S(=O)(=O)c1ccc(F)cc1Br	·	·	-5	-1	-1	·	·
COc1ccccc1C(=O)NNC(=S)NC(=O)c1cc(OC)c(OC)c(OC)c1	0	0	7	1	1	·	·
COc1cc2cc(NC(C)=O)cc(NCc3ccccc3)c2cc1OC	0	-1	21*	-55	-65	19	-2
COc1ccc(NC(=O)c2ccccc2NC(=O)c2ccccc2C(=O)O)c(OC)c1	-1	-2	22*	-16	-37	0	-1
O=S1(=O)CCN2C(c3ccco3)=CSC2=N1	0	2	7	2	3	·	·
COc1ccc(NC(=O)CSc2ccc(-c3ccccn3)nn2)cc1OC	0	0	19*	1	-3	-1	-27
COc1ccc(/C=C/C(=O)NC(=S)NNC(=O)c2ccco2)cc1	0	3	25*	-18	-22	53*	-8	BODIPY interf DR=>122
O=C(CSc1nc2ccccc2s1)NNC(=S)Nc1ccc(Br)cc1	0	5	23*	1	-10	3	0
CCCCCCCCNC(=S)NCCN1CCCCC1	-1	3	23*	7	5	21*	-16
CCOC(=O)N1CCN(C(=O)C[C@H]2C[C@@]3(C(=O)OC)C(=C[C@H](COCc4ccccc4)O[C@@H]3C)N(CCC3=CCCCC3)C2=O)CC1	·	·	-11	2	6	·	·
SMILES	TbMetRS inhib	DAGLB inh	HGIII-sPLA2 inh	PLC-gamma1 inh	PLC-beta3 inh	hGIII sPLA2 conf	535nm interf	others
COc1ccc(C(C#N)=Cc2cc(OC)c(OC)c(OC)c2)cc1	·	·	-8	-14	-18	·	·
CN1CCO/C1=C(\C(Cl)=C(Cl)Cl)[N+](=O)[O-]	0	-2	-1	-3	2	·	·
C[C@H]1Cn2cnc(C(=O)N(C)Cc3ccccc3)c2C(=O)N1	·	·	2	0	0	·	·
COc1ccc(N2C(=O)c3ccccc3C2O)cc1 (stereo not given)	0	-2	8	-6	-5	·	·
COC(=O)c1ccsc1NS(C)(=O)=O	·	·	17	-1	-8	·	·
O=C1N(CC[C@@H](O)c2ccccc2)CCC12CCC(c1ccccc1)CC2 (stereo not given in full)	·	·	0	3	2	·	·
COC(=O)C1=C(C)N(Cc2ccccc2C(F)(F)F)C(=NCc2ccc(C(F)(F)F)cc2)NC1c1ccc(C(F)(F)F)cc1 (stereo not given)	·	·	-1	-2	2	·	·
COc1ccc(-n2cc(-c3ccccc3)[nH]c2=S)cc1	0	1	19*	7	4	41*	2	BODIPY interf DR=>122
Cc1ccc(-c2nnc3sc(C4COc5ccccc5O4)nn23)cc1 (stereo not given)	-1	-1	1	-2	-1	·	·
CCOC(=O)C1C2C=CC3(CN(Cc4ccccc4)C(=O)C13)O2 (stereo not given)	0	-1	1	0	-5	·	·
CCOC(=O)c1cc(CC)sc1/N=C/C1=C(O)CC(C)(C)CC1=O	0	1	23*	-3	-11	11	-2
CCCCNS(=O)(=O)CC1NCCc2ccccc21 (stereo not given)	·	·	7	3	4	·	·
CC(=O)c1cccc(NC(=O)c2ccc(N(Cc3ccccc3C)S(C)(=O)=O)cc2)c1	0	2	-63	6	0	·	·
COc1ccccc1OCC(=O)Nn1c(=S)[nH]c2ncccc2c1=O	0	1	24*	1	-1	8	-4
O=C(N/N=C/c1sc2ccccc2c1O)c1cccc2ccccc12	0	6	31*	-29	-29	9	5
CCOC(=O)CC1(C)Oc2cc(Cl)ccc2N1S(=O)(=O)c1ccc(C)cc1 (stereo not given)	-1	·	-7	3	-3	·	·
CC1CN(C(=O)C2CC2)C(C)CN1C(=O)C1CC1 (stereo not given)	0	1	25*	3	3	-7	-1
COc1cccc(/C=N/NC(=O)C(=O)Nc2ccccc2OC(F)(F)C(F)F)c1	0	-2	21*	8	2	5	-4
CCn1c(COc2ccc(C)cc2)nnc1SCC(=O)Nc1ccccc1-c1ccccc1	·	·	-26	-1	-3	·	·
CCCCC[n+]1cccc2c3ccccc3ccc21	0	1	2	-210	-228	·	·
